The record followed here is ChEMBL document CHEMBL2086372 (ACS Med Chem Lett, 2012).

SMILES strings stand for the structures. Calls of active or inactive are those of the source. The rule behind the calls is not given here.

The subject of series [1] is Mus musculus. In words: Antidepressant activity in CD1 mouse assessed as decrease in immobility time at 0.05 mg/kg, ip after 15 mins by forced swim test relative to vehicle-treated control. It is filed as functional, organism-based. Also on record: dose 0.05 mg/kg. In outline: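 Mouse forced swimming test with immobility time as the read-out. Single ip doses were 0.012, 0.025, 0.05, 0.2 or 0.5 mg/kg, with fluoxetine 20 mg/kg ip as reference. Results are compared against vehicle-treated mice and given as means ± SEMs of 8–9 animals.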

The test system of series [2] is Mus musculus. In words: Effect on morphine-dependence in CD1 mouse assessed as decrease in naloxone-precipitated jumping at 0.05 mg/kg, ip administered chronically 15 mins prior to each morphine challenge relative to vehicle-treated control. It is filed as functional, organism-based. Also on record: dose 0.05 mg/kg. In short, it runs like this: (§1)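 Acquisition of morphine dependence in mice, tested with repeated ip dosing (racemate 0.05 mg/kg, enantiomers 0.025 mg/kg). Withdrawal was precipitated by naloxone. Scored signs were jumping frequency and somatic signs (rearing, forepaw tremors, teeth chatter). Groups were compared with vehicle and with the morphine group.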

The test system of series [3] is Mus musculus. Description: Effect on morphine-dependence in CD1 mouse assessed as decrease in naloxone-precipitated rearing at 0.05 mg/kg, ip administered chronically 15 mins prior to each morphine challenge relative to vehicle-treated control. The class given is functional, organism-based. Also on record: dose 0.05 mg/kg. In short, it runs like this: as §1
For series [4], the system named is Mus musculus. In words: Effect on morphine-dependence in CD1 mouse assessed as decrease in naloxone-precipitated jumping at 0.05 mg/kg, ip administered acutely 15 mins prior to naloxone challenge relative to vehicle-treated control. The class given is functional, organism-based. Set-up: dose 0.05 mg/kg. In outline: (§2)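 Expression of morphine dependence in mice, tested with a single acute ip dose (racemate 0.05 mg/kg, enantiomers 0.025 mg/kg). Withdrawal was precipitated by naloxone in control and morphine-treated mice. Scored signs were jumping frequency and somatic signs (rearing, forepaw tremors, teeth chatter). Groups were compared with vehicle and with the morphine group.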

The subject of series [5] is Mus musculus. Description: Effect on morphine-dependence in CD1 mouse assessed as decrease in naloxone-precipitated teeth chatter at 0.05 mg/kg, ip administered acutely 15 mins prior to naloxone challenge relative to vehicle-treated control. The class given is functional, organism-based. Also on record: dose 0.05 mg/kg. In short, it runs like this: as §2
The test system of series [6] is Mus musculus. Description: Effect on morphine-dependence in CD1 mouse assessed as decrease in naloxone-precipitated forepaw tremors at 0.05 mg/kg, ip administered acutely 15 mins prior to naloxone challenge relative to vehicle-treated control. The class given is functional, organism-based. Also on record: dose 0.05 mg/kg. In outline:
as §2

In series [7] the target is T1, Alpha-2C adrenergic receptor (Homo sapiens) (UniProt P18825).
T1 sequence (whole entry): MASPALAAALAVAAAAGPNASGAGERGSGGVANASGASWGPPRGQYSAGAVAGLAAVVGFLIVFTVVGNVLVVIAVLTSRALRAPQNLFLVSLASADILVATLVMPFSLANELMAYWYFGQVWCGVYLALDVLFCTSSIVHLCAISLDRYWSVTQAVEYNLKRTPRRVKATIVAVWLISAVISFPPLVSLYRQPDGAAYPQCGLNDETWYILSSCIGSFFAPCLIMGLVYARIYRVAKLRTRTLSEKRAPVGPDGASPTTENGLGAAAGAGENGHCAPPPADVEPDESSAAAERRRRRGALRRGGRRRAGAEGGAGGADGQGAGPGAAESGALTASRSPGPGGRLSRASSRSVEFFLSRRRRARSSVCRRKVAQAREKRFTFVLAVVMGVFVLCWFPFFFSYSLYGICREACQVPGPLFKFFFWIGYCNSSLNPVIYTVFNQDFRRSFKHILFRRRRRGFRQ
Description: Agonist activity at human alpha2C adrenoceptor expressed in CHO cells assessed as extracellular acidification measured after 4 mins by cytosensor microphysiometric analysis relative to control. It is filed as functional, cell-based. In outline:
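Binding and functional assays run on CHO cells expressing recombinant human α2-AR subtypes. Functional read-outs are agonist potency (pEC50) with intrinsic activity (ia), or antagonist pKb. Affinity is reported as pKi. Values are means ± SEMs of 3–6 separate experiments.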

The test system of series [8] is Mus musculus. Description: Effect on morphine-dependence in CD1 mouse assessed as decrease in naloxone-precipitated rearing at 0.05 mg/kg, ip administered acutely 15 mins prior to naloxone challenge relative to vehicle-treated control. The class given is functional, organism-based. Also on record: dose 0.05 mg/kg. In short, it runs like this:
as §2

Series [9] relates to Mus musculus. In words: Effect on morphine-dependence in CD1 mouse assessed as decrease in naloxone-precipitated teeth chatter at 0.05 mg/kg, ip administered chronically 15 mins prior to each morphine challenge relative to vehicle-treated control. The class given is functional, organism-based. Also on record: dose 0.05 mg/kg. In outline:
as §1

The nature of series [10]: Aqueous solubility of the compound after 1 hr at pH 7.4. It is filed as physicochemical. As to conditions: buffer, pH 7.4, 1 h.
Series [11] in a line: Permeability of the compound at 10 uM after 4 hrs by PAMPA assay. The class given is ADME. (In general: The PAMPA barrier holds no transporters, so it reflects passive diffusion.)
For series [12], the target named is T2, 5-hydroxytryptamine receptor 1A (Homo sapiens, UniProt P08908).
T2 sequence (P08908 whole entry): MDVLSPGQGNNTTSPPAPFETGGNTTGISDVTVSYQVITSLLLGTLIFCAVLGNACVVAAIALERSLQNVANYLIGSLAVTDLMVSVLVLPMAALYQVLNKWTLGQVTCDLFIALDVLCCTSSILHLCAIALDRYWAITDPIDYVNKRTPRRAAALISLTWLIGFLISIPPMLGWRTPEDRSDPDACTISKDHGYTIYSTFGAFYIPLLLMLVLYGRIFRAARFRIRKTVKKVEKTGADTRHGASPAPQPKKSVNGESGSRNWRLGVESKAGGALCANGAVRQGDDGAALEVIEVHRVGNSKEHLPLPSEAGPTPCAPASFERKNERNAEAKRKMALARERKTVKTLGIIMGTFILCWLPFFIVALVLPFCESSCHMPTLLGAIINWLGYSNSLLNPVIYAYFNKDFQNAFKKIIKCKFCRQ
In words: Displacement of [3H]8-OH-DPAT from human 5HT1A receptor expressed in HeLa cells after 30 mins. The class given is cell-based. In outline: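 pKi is derived from displacement of [3H]-8-OH-DPAT binding at human cloned 5-HT1A receptor. Values are means ± SEMs of 3–6 separate experiments.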
On the technique in general: Loss of bound radioactivity is the signal in a displacement assay; it reports binding, not function.

The subject of series [13] is Mus musculus. In words: Effect on morphine-dependence in CD1 mouse assessed as decrease in naloxone-precipitated forepaw tremors at 0.05 mg/kg, ip administered chronically 15 mins prior to each morphine challenge relative to vehicle-treated control. It is filed as functional, organism-based. Set-up: dose 0.05 mg/kg. In outline:
as §1

In the case of `CC(Oc1ccccc1CC1CC1)C1=NCCN1` (racemic) [CYCLOMETHYLINE], the result in the series with Mus musculus [1], with Mus musculus [2], in the series on Mus musculus [3], with Mus musculus [4], with Mus musculus [5] and in the series with Mus musculus [6] was Active. Besides, the outcome in the series on Mus musculus [8], with Mus musculus [9] and with Mus musculus [13] was Active. In [7], the Intrinsic activity was 0.8. In [10], the solubility result was “soluble”. Besides, the permeability result in series [11] is recorded as “permeable”. The Ki in series [12] is 10.5 nM.

As a reminder, the Ki is the dissociation constant of the complex between target and ligand, obtained from inhibition or displacement. Read a low Ki as tighter binding.
